Published values from different studies.
Target: Mitogen-activated protein kinase kinase kinase 11 (MAP3K11, Homo sapiens, UniProt Q16584)

Compound | read-out | technique | tested at | remaining binding
O=C(NCCCN1CCOCC1)c1ccc(Nc2nccc(-c3cc4ccccc4s3)n2)cc1 | binding | competition with immobilised ligand | 1 µM | 39%
CN(C)c1nccc(-c2cnc3ncccn23)n1 | binding | – | 1 µM | 88%
COc1cnc(Nc2cccc(S(N)(=O)=O)c2)nc1N1CCN(c2ccccc2)CC1 | binding | competition with immobilised ligand | 1 µM | 76%
O=C(NCc1ncc(C(F)(F)F)cc1Cl)c1ccc2c(c1)C1(CCS(=O)(=O)CC1)[C@H](C1CC1)N2S(=O)(=O)c1ccc(F)cc1 | cell-free assay | competition with immobilised ligand | 1 µM | 100%
COc1cnc(Nc2cccc(S(N)(=O)=O)c2)nc1N1CCN(c2ccccc2)C(=O)C1 | binding | competition with immobilised ligand | 1 µM | 100%
N[C@@H]1CCN(c2nccc(-c3cnn4ncccc34)n2)C1 | binding | – | 1 µM | 99%
CCCOc1ccc([C@H]2[C@H](C(=O)O)[C@@H](c3ccc4c(c3)OCO4)CN2CC(=O)Nc2c(CC)cccc2CC)cc1 | cell-free assay | competition with immobilised ligand | 1 µM | 100%
O=C(c1ccc(Nc2ncc(Cl)c(-c3ccc(Cl)s3)n2)cc1)N1CCC(N2CCCC2)CC1 | binding | competition with immobilised ligand | 1 µM | 13%
Cc1c(NC(=O)c2cc(C(N)=O)nc3cc(F)ccc23)c(C(F)(F)F)nn1Cc1ccc(C#N)cc1 | cell-free assay | competition with immobilised ligand | 1 µM | 100%
COc1ncc2cc3ccccc3nc2c1C#N | cell-free assay | competition with immobilised ligand | 5 µM | 86%
O=C(Nc1c[nH]nc1C(=O)NC1CCNCC1)c1cc(F)cc(F)c1 | binding | competition with immobilised ligand | 1 µM | 99%
COc1ccnn2ncc(-c3ccnc(N(C)C)n3)c12 | binding | – | 1 µM | 100%
C[C@@]1(Cc2ccc(C#N)cc2)C(=O)N(c2cc(Cl)cc(Cl)c2)c2ncc(C(=O)NC3(c4nc(C5CCC5)no4)CC3)n21 | cell-free assay | competition with immobilised ligand | 1 µM | 100%
Cc1cnc(Nc2ccc(C(=O)N3CCC(N4CCCC4)CC3)cc2)nc1-c1cc2ccccc2s1 | binding | competition with immobilised ligand | 1 µM | 13%
c1cnn2ncc(-c3ccnc(N4CCC45COC5)n3)c2c1 | binding | – | 1 µM | 100%
FC(F)(F)c1ccc2c(c1)nc(-c1cccnc1)n2C1CC1 | cell-free assay | competition with immobilised ligand | 1 µM | 100%
CN(c1nccc(-c2cnn3ncccc23)n1)C1CC1 | binding | – | 1 µM | 100%
O=c1nc(-c2ccccn2)sc2ccccc12 | binding | competition with immobilised ligand | 1 µM | 100%
C[C@@H]1CCN(c2nccc(-c3cnn4ncccc34)n2)C1 | binding | – | 1 µM | 100%
c1cncc(-c2cccc(Nc3nccc(NC4CCCCC4)n3)c2)c1 | binding | competition with immobilised ligand | 10 µM | 30%
